Laboratory results: ChEMBL document CHEMBL1152770, “Inhibitors of hepatitis C virus polymerase: synthesis and biological characterization of unsymmetrical dialkyl-hydroxynaphthalenoyl-benzothiadiazines” (J Med Chem, 2009)

Key:
[1] = Aqueous solubility in 50 mM citrate buffer at pH 4; type: physicochemical
How it was run: (§1)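 Equilibrium solubility in PEG 400, in 50 mM citrate buffer pH 4 or in 50 mM phosphate buffer pH 7.4. Buffers brought to ionic strength 0.155 M with NaCl. Vials rotated at 25 °C for 4 days, final pH measured, then supernatant assayed by reverse-phase HPLC at 262 nm against a linear standard curve.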

[2] = AUC in rat at 5 mg/kg, po; type: ADME, organism-based; set-up: dose 5 mg/kg, route oral; conditions: plasma
How it was run: (§2)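 Vehicle DMSO:PEG400 (10:90, v/v). Dosing at 5 mg/kg in rat and monkey; dog 5 mg/kg or 2.5 mg/kg. Protein precipitation with acetonitrile, then LC-MS/MS in negative-ion MRM (m/z 516.2→437.0) against spiked standards with internal standard.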

[3] = Metabolic stability in human liver microsomes assessed as intrinsic clearance; type: ADME, Microsome
[4] = AUC in monkey at 5 mg/kg, iv; type: ADME, organism-based, Macaca mulatta; set-up: dose 5 mg/kg, route intravenous; conditions: rhesus monkey, plasma; how it was run: as §2
[5] = Aqueous solubility in 50 mM phosphate buffer at pH 7.4; type: physicochemical; how it was run: as §1
[6] = test system: Hepatocyte; experiment: Metabolic stability in human hepatocytes assessed as intrinsic clearance; type: ADME, cell-based, Liver
[7] = AUC in monkey at 5 mg/kg, po; type: ADME, organism-based, Macaca mulatta; set-up: dose 5 mg/kg, route oral; conditions: rhesus monkey, plasma; how it was run: as §2
[8] = Solubility in polyethylene glycol 400 at 25 deg C; type: physicochemical; how it was run: as §1
[9] = AUC in dog at 2.5 mg/kg, iv; type: ADME, organism-based, Canis lupus familiaris; set-up: dose 2.5 mg/kg, route intravenous; conditions: plasma; how it was run: as §2
[10] = AUC in rat at 5 mg/kg, iv; type: ADME, organism-based; set-up: dose 5 mg/kg, route intravenous; conditions: plasma; how it was run: as §2
[11] = Elimination half life in monkey at 5 mg/kg, po; type: ADME, organism-based, Macaca mulatta; set-up: dose 5 mg/kg, route oral; conditions: rhesus monkey, in vivo, read-out: beta t1/2 (converted); how it was run: as §2
[12] = Tmax in dog at 2.5 mg/kg, po; type: ADME, organism-based, Canis lupus familiaris; set-up: dose 2.5 mg/kg, route oral; conditions: in vivo
How it was run: (§3)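 Single oral gavage-type dose in DMSO:PEG400 (10:90, v/v). Heparinized plasma collected at 0.25, 0.5, 1, 2, 4, 6, 9, 12 and 24 h, with extra 3 and 15 h points in dog. Acetonitrile protein precipitation was followed by LC-MS in negative-ion MRM mode with an internal standard. Tmax was read from the plasma profile.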

[13] = Oral bioavailability in rat at 5 mg/kg; type: ADME, organism-based; conditions: in vivo; how it was run: as §2
[14] = Oral bioavailability in monkey at 5 mg/kg; type: ADME, organism-based, Macaca mulatta; conditions: rhesus monkey, in vivo; how it was run: as §2
[15] = Metabolic stability in monkey hepatocytes assessed as intrinsic clearance; type: ADME, cell-based, Macaca mulatta, Liver, Hepatocyte; conditions: rhesus monkey
[16] = Tmax in monkey at 5 mg/kg, po; type: ADME, organism-based, Macaca mulatta; set-up: dose 5 mg/kg, route oral; conditions: rhesus monkey, in vivo; how it was run: as §3
[17] = Cmax in dog at 2.5 mg/kg, po; type: ADME, organism-based, Canis lupus familiaris; set-up: dose 2.5 mg/kg, route oral; conditions: in vivo; how it was run: as §2
[18] = Volume of distribution at steady state in dog at 2.5 mg/kg, iv; type: ADME, organism-based, Canis lupus familiaris; set-up: dose 2.5 mg/kg, route intravenous; conditions: in vivo, read-out: Vdss
How it was run: (§4)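 Single intravenous dose. Heparinized plasma sampled at 0.1, 0.25, 0.5, 1, 2, 4, 6, 9, 12 and 24 h, plus 3 and 15 h in dog. Drug was isolated by acetonitrile protein precipitation and quantified by LC-MS in negative-ion MRM mode (m/z 516.2→437.0) against an internal standard. Concentrations came from unweighted linear regression of spiked standards.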

[19] = Drug level in rat liver at 5 mg/kg, po after 12 hrs; type: ADME, organism-based; set-up: dose 5 mg/kg, route oral; conditions: read-out: Drug uptake
How it was run: (§5)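 Rats dosed orally at 5 mg/kg, four groups, sacrificed at 6 and 12 h. Plasma and liver homogenate extracted by acetonitrile protein precipitation with internal standard and quantified by LC-MS (negative-ion MRM). Liver/plasma ratio taken from the two concentrations.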

[20] = Terminal phase volume of distribution in rat at 5 mg/kg, iv; type: ADME, organism-based; set-up: dose 5 mg/kg, route intravenous; conditions: in vivo, read-out: Vbeta; how it was run: as §4
[21] = Inhibition of HCV isolate BK NS5B polymerase after 3 hrs by scintillation counting
[22] = Elimination half life in rat at 5 mg/kg, iv; type: ADME, organism-based; set-up: dose 5 mg/kg, route intravenous; conditions: in vivo, read-out: beta t1/2 (converted); how it was run: as §2
[23] = test system: Hepatitis C virus; experiment: Antiviral activity against HCV 1a containing chimeric genotype 1a-H77/1b-con1 subgenom in human Huh7 cells assessed as reduction in viral RNA after 4 days by RT-PCR; conditions: subtype 1a, Huh-7, 96 h
[24] = test system: Hepatitis C virus; experiment: Ratio of EC50 for HCV isolate Con1 in presence of 40% human serum to EC50 for HCV isolate Con1; type: functional, Hepacivirus hominis
How it was run: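 Genotype 1b-con1 subgenomic replicon in Huh-7 cells. Four-day incubation with inhibitor in medium with 5% FBS, with or without 40% human serum. EC50 from the fall in HCV RNA copy number by real-time PCR. Ratio is EC50 with serum over EC50 without.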

[25] = Elimination half life in monkey at 5 mg/kg, iv; type: ADME, organism-based, Macaca mulatta; set-up: dose 5 mg/kg, route intravenous; conditions: rhesus monkey, in vivo, read-out: beta t1/2 (converted); how it was run: as §2
[26] = Metabolic stability in rat liver microsomes assessed as intrinsic clearance; type: ADME, Microsome
[27] = Cmax in rat at 5 mg/kg, po; type: ADME, organism-based; set-up: dose 5 mg/kg, route oral; conditions: in vivo; how it was run: as §2
[28] = Terminal phase volume of distribution in monkey at 5 mg/kg, iv; type: ADME, organism-based, Macaca mulatta; set-up: dose 5 mg/kg, route intravenous; conditions: rhesus monkey, in vivo, read-out: Vbeta; how it was run: as §4
[29] = Inhibition of HCV isolate H77 NS5B polymerase after 3 hrs by scintillation counting
[30] = n-Octanol-phosphate buffer distribution coefficient, log D at pH 7.4; type: physicochemical
How it was run: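 Compound was dissolved in n-octanol and mixed with 50 mM phosphate buffer, isotonic with NaCl, pH 7.4. The mixture was tumbled at 25 °C, 25 rpm, for 2-3 days, then centrifuged to split the phases. Each phase was assayed by reverse-phase HPLC (UV 262 nm) against a linear standard curve. D is the octanol/buffer concentration ratio.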

[31] = Terminal phase volume of distribution in dog at 2.5 mg/kg, iv; type: ADME, organism-based, Canis lupus familiaris; set-up: dose 2.5 mg/kg, route intravenous; conditions: in vivo, read-out: Vbeta; how it was run: as §2
[32] = AUC in dog at 2.5 mg/kg, po; type: ADME, organism-based, Canis lupus familiaris; set-up: dose 2.5 mg/kg, route oral; conditions: plasma; how it was run: as §2
[33] = Plasma clearance in dog at 2.5 mg/kg, iv; type: ADME, organism-based, Canis lupus familiaris; set-up: dose 2.5 mg/kg, route intravenous; how it was run: as §2
[34] = Cytotoxicity against human HuH7 cells by MTT assay; type: cell-based, Huh-7; conditions: read-out: TD50 (the source's name)
How it was run: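 Cytotoxicity in Huh-7 replicon cultures measured by MTT colorimetric assay after the four-day incubation.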

[35] = test system: Hepatitis C virus; experiment: Antiviral activity against HCV isolate Con1 assessed as reduction in viral RNA after 4 days by RT-PCR in presence of 40% human serum; conditions: isolate Con1, 96 h
[36] = Elimination half life in dog at 2.5 mg/kg, iv; type: ADME, organism-based, Canis lupus familiaris; set-up: dose 2.5 mg/kg, route intravenous; conditions: in vivo, read-out: beta t1/2 (converted); how it was run: as §2
[37] = Plasma clearance in rat at 5 mg/kg, iv; type: ADME, organism-based; set-up: dose 5 mg/kg, route intravenous; how it was run: as §2
[38] = test system: Hepatitis C virus; experiment: Antiviral activity against HCV isolate Con1 in human Huh7 cells assessed as reduction in viral RNA after 4 days by RT-PCR; conditions: isolate Con1, Huh-7, 96 h
[39] = Elimination half life in dog at 2.5 mg/kg, po; type: ADME, organism-based, Canis lupus familiaris; set-up: dose 2.5 mg/kg, route oral; conditions: in vivo, read-out: beta t1/2 (converted); how it was run: as §2
[40] = test system: Hepatocyte; experiment: Metabolic stability in rat hepatocytes assessed as intrinsic clearance; type: ADME, cell-based, Liver
[41] = Drug level in rat liver at 5 mg/kg, po after 6 hrs; type: ADME, organism-based; set-up: dose 5 mg/kg, route oral; conditions: read-out: Drug uptake; how it was run: as §5
[42] = Metabolic stability in dog liver microsomes assessed as intrinsic clearance; type: ADME, Canis lupus familiaris, Microsome
[43] = Metabolic stability in monkey liver microsomes assessed as intrinsic clearance; type: ADME, Macaca mulatta, Microsome; conditions: rhesus monkey
[44] = Volume of distribution at steady state in monkey at 5 mg/kg, iv; type: ADME, organism-based, Macaca mulatta; set-up: dose 5 mg/kg, route intravenous; conditions: rhesus monkey, in vivo, read-out: Vdss; how it was run: as §4
[45] = Cmax in monkey at 5 mg/kg, po; type: ADME, organism-based, Macaca mulatta; set-up: dose 5 mg/kg, route oral; conditions: rhesus monkey, in vivo; how it was run: as §2
[46] = Volume of distribution at steady state in rat at 5 mg/kg, iv; type: ADME, organism-based; set-up: dose 5 mg/kg, route intravenous; conditions: in vivo, read-out: Vdss; how it was run: as §4
[47] = Oral bioavailability in dog at 2.5 mg/kg; type: ADME, organism-based, Canis lupus familiaris; conditions: in vivo; how it was run: as §2
[48] = Tmax in rat at 5 mg/kg, po; type: ADME, organism-based; set-up: dose 5 mg/kg, route oral; conditions: in vivo; how it was run: as §3
[49] = Plasma clearance in monkey at 5 mg/kg, iv; type: ADME, organism-based, Macaca mulatta; set-up: dose 5 mg/kg, route intravenous; conditions: rhesus monkey; how it was run: as §2
[50] = Metabolic stability in dog hepatocytes assessed as intrinsic clearance; type: ADME, cell-based, Canis lupus familiaris, Liver, Hepatocyte
[51] = test system: Hepatitis C virus; experiment: Antiviral activity against HCV genotype 1 infected in human assessed as reduction in viral titer after 48 hrs; type: functional, Hepacivirus hominis

## CC(C)(C)CC[C@@]1(C)C(=O)C(C2=NS(=O)(=O)c3cc(NS(C)(=O)=O)ccc3N2)=C([O-])c2ccccc21.[Na+]
[1]
  solubility: < 0.2 µg/mL
[2]
  AUC: 11500 ng·h/mL
[3]
  microsomal CLint: 23.6 µL/min/mg
[4]
  AUC: 10200 ng·h/mL
[5]
  solubility: 110 µg/mL
[6]
  CL: 2.7 µL/min/mg
[7]
  AUC: 1900 ng·h/mL
[8]
  solubility: 150 mg/mL
[9]
  AUC: 116 µg·h/mL
[10]
  AUC: 14900 ng·h/mL
[11]
  half-life: 120 min
[12]
  Tmax: 2.2 h
[13]
  bioavailability: 77.3%
[14]
  bioavailability: 19%
[15]
  CL: 3.5 µL/min/mg
[16]
  Tmax: 2.7 h
[17]
  Cmax: 5700 ng/mL
[18]
  Vd: 0.38 L/kg
[19]
  concentration at 12 h: 4190 ng/g
[20]
  Vd: 2.39 L/kg
[21]
  IC50: 0.6 nM
[22]
  half-life: 270 min
[23]
  EC50: 4 nM
[24]
  Ratio EC50: 17
[25]
  half-life: 126 min
[26]
  microsomal CLint: 8.7 µL/min/mg
[27]
  Cmax: 890 ng/mL
[28]
  Vd: 1.77 L/kg
[29]
  IC50: 0.7 nM
[30]
  logD: 2.26
[31]
  Vd: 0.46 L/kg
[32]
  AUC: 121 µg·h/mL
[33]
  clearance: 0.333 mL/min/kg
[34]
  CC50: 21.7 µM
[35]
  EC50: 28 nM
[36]
  half-life: 738 min
[37]
  clearance: 5.67 mL/min/kg
[38]
  EC50: 2 nM
[39]
  half-life: 888 min
[40]
  CL: 1.6 µL/min/mg
[41]
  concentration at 6 h: 21800 ng/g
[42]
  microsomal CLint: 2.4 µL/min/mg
[43]
  microsomal CLint: 14.4 µL/min/mg
[44]
  Vd: 0.77 L/kg
[45]
  Cmax: 480 ng/mL
[46]
  Vd: 2.22 L/kg
[47]
  bioavailability: 100%
[48]
  Tmax: 9 h
[49]
  clearance: 9.33 mL/min/kg
[50]
  CL: 0.5 µL/min/mg

## COc1ccc2c(O[C@@H]3C[C@H]4C(=O)N[C@]5(C(=O)O)C[C@H]5/C=C\CCCCC[C@H](NC(=O)OC5CCCC5)C(=O)N4C3)cc(-c3csc(NC(C)C)n3)nc2c1
[23]
  EC50: 3 nM
[38]
  EC50: 3 nM
[51]
  Activity: 2
